Measured values published in ChEMBL document CHEMBL1142527, “Tricyclic [1,2,4]triazine 1,4-dioxides as hypoxia selective cytotoxins” (J Med Chem, 2008).
pIC50: −log10 of the molar value.

Tests used:
[1] = Solubility at 22 degC in culture medium in presence of 5% fetal calf serum; format: physicochemical
How it was run: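 Solubility of the HCl salts is determined in culture medium containing 5% fetal calf serum at 22 °C.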

HT-29 [2] = experiment: Cytotoxicity against human HT-29 cells after 4 hrs under strict hypoxic condition; format: functional, cell-based; settings: Homo sapiens, HT-29, 4 h
HT-29 [3] = experiment: Hypoxic cytotoxicity ratio, ratio of aerobic IC50 to anoxic IC50 for human HT-29 cells; format: functional
SiHa [4] = experiment: Cytotoxicity against human SiHa cells after 4 hrs under strict hypoxic condition; format: functional, cell-based; settings: Homo sapiens, SiHa, 4 h
SiHa [5] = experiment: Hypoxic cytotoxicity ratio, ratio of aerobic IC50 to anoxic IC50 for human SiHa cells; format: functional
HT-29 [6] = experiment: Metabolic stability in human HT-29 multicellular layer assessed as apparent first-order rate constant under anoxic condition; format: ADME, cell-based
How it was run: (§1)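 Stirred single-cell suspensions of anoxic HT29 cells are exposed for 3 h at a drug concentration giving roughly one log kill by 1 h. Clonogenic survival is followed, and extracellular drug is monitored by HPLC. Concentration-time data are fitted for the apparent first-order metabolic rate constant k_met, scaled to MCL cell density. CT₁₀ and M₁₀ (drug metabolized at 10% survival) are interpolated from the fitted PK/PD model.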

HT-29 [7] = experiment: Cytotoxicity against human HT-29 cells assessed as AUC-time curve providing 10% surviving fraction by clonogenic assay; format: functional
HT-29 [8] = experiment: Drug metabolism in human HT-29 cells assessed as amount of drug metabolized for one log of cell kill at their CT10 concentration for 1 hr; format: ADME, cell-based; settings: ht-29, 1 h; how it was run: as §1
[9] = culture medium with 5% fetal calf serum, read-out: solubility

| Compound | solubility [1, 9] | pIC50 (HT-29 [2]) | Ratio IC50 (HT-29 [3]) | pIC50 (SiHa [4]) | Ratio IC50 (SiHa [5]) | Activity (HT-29 [6]) | Activity (HT-29 [7]) | Activity (HT-29 [8]) | solubility ([1]; serum) | Activity (HT-29 [8]; 1 h) |
| --- | --- | --- | --- | --- | --- | --- | --- | --- | --- | --- |
| CCc1n[n+]([O-])c2cc3c(cc2[n+]1[O-])CC(CN1CCOCC1)C3 (stereo not drawn) | 43 mM | 5.32 | 31 | 5.62 | 62 | 0.54 min⁻¹ | 24.1 µM·h | 1544 µM |  |  |
| CN(C)CCNc1n[n+]([O-])c2cc3c(cc2[n+]1[O-])OCO3 |  |  |  |  |  | 0.87 min⁻¹ |  |  | > 50 mM | 4310 µM |
| Nc1n[n+]([O-])c2cc3c(cc2[n+]1[O-])OCC3 | 0.1 mM | 3.93 | 4 | 4.64 |  |  |  |  |  |  |
| CCc1n[n+]([O-])c2cc3c(cc2[n+]1[O-])CC(CO)C3 (stereo not drawn) | 5 mM | 4.77 | 45 | 5.19 | 48 | 0.47 min⁻¹ | 49.7 µM·h | 2096 µM |  |  |
| [O-][n+]1nc(NCCCN2CCOCC2)[n+]([O-])c2cc3c(cc21)OCC3 | > 49 mM | 4.66 | 8 | 5.47 | 28 | 0.2 min⁻¹ | 116 µM·h | 2660 µM |  |  |
| CCNc1n[n+]([O-])c2cc3c(cc2[n+]1[O-])CN(C)CC3 | > 47 mM | 5.59 | 59 | 5.96 | 100 |  |  |  |  |  |
| CCc1n[n+]([O-])c2cc3c(cc2[n+]1[O-])CN(C)CC3 | > 47 mM | 4.88 | 2 | 5.51 | 6 |  |  |  |  |  |
| CN(C)CCNc1n[n+]([O-])c2cc3c(cc2[n+]1[O-])OCC3 | 49 mM | 5.28 | 46 | 5.72 | 128 | 0.6 min⁻¹ | 43.3 µM·h | 3000 µM |  |  |
| CCN(CC)CCNc1n[n+]([O-])c2cc3c(cc2[n+]1[O-])OCC3 | 47 mM | 5.00 | 113 | 5.47 | 122 | 0.26 min⁻¹ | 58 µM·h | 1718 µM |  |  |
| [O-][n+]1nc(NCCCN2CCOCC2)[n+]([O-])c2cc3c(cc21)CCO3 | 46 mM | 4.31 | 6 | 4.54 | 14 | 0.23 min⁻¹ | 82.1 µM·h | 2155 µM |  |  |
| CCNc1n[n+]([O-])c2cc3c(cc2[n+]1[O-])CC(N(C)C)C3 (stereo not drawn) | 46 mM |  |  |  |  |  |  |  |  |  |
| CCN1Cc2cc3c(cc2C1)[n+]([O-])c(N)n[n+]3[O-] | 6 mM | 5.82 |  | 6.10 | 80 | 2.2 min⁻¹ | 8.1 µM·h | 2022 µM |  |  |
| CC1Cc2cc3c(cc2C1)[n+]([O-])c(CCCO)n[n+]3[O-] (stereo not drawn) | 10 mM | 4.89 | 80 | 5.10 | 104 | 0.24 min⁻¹ | 85.3 µM·h | 2394 µM |  |  |
| CN(C)CCNc1n[n+]([O-])c2c3c(ccc2[n+]1[O-])OCCC3 | 47 mM | 5.39 | 14 | 6.15 | 66 | 0.59 min⁻¹ | 46.1 µM·h | 3124 µM |  |  |
| CC1Cc2cc3c(cc2C1)[n+]([O-])c(CCCN1CCOCC1)n[n+]3[O-] (stereo not drawn) | 36 mM |  |  |  |  | 0.96 min⁻¹ |  | 2059 µM |  |  |
| Nc1n[n+]([O-])c2cc3c(cc2[n+]1[O-])CCC3 | 3 mM | 4.82 | 27 | 5.08 | 31 | 0.47 min⁻¹ | 106 µM·h | 7735 µM |  |  |
| CCN(CC)CCNc1n[n+]([O-])c2cc3c(cc2[n+]1[O-])CCC3 | 48 mM | 5.39 | 61 | 5.96 | 133 | 1.08 min⁻¹ | 36.3 µM·h | 4521 µM |  |  |
| [O-][n+]1nc(NCCN2CCCCC2)[n+]([O-])c2ccc3c(c21)CCC3 | 36 mM | 5.31 | 53 | 6.00 | 51 | 1.6 min⁻¹ | 27.2 µM·h | 5022 µM |  |  |
| [O-][n+]1nc(NCCCN2CCOCC2)[n+]([O-])c2ccc3c(c21)CCC3 | 46 mM | 4.42 | 24 | 4.86 | 33 | 0.2 min⁻¹ | 176.4 µM·h | 4108 µM |  |  |
| CC1Cc2cc3c(cc2C1)[n+]([O-])c(NCCN(C)C)n[n+]3[O-] (stereo not drawn) | > 49 mM | 5.46 | 54 | 5.85 | 97 | 1.49 min⁻¹ | 23 µM·h | 3057 µM |  |  |
| CC1Cc2cc3c(cc2C1)[n+]([O-])c(NCCCN1CCOCC1)n[n+]3[O-] (stereo not drawn) | > 49 mM | 4.72 | 25 | 5.08 | 50 | 0.13 min⁻¹ | 122.9 µM·h | 1903 µM |  |  |
| [O-][n+]1nc(NCCCN2CCOCC2)[n+]([O-])c2cc3c(cc21)CCC3 | 48 mM | 4.67 | 20 | 5.06 | 44 | 0.19 min⁻¹ | 76.2 µM·h | 1715 µM |  |  |
| CCN(CC)CCNc1n[n+]([O-])c2c3c(ccc2[n+]1[O-])CCC3 | > 49 mM | 5.38 | 17 | 6.05 | 64 | 0.97 min⁻¹ | 35.1 µM·h | 3806 µM |  |  |
| CCCN(CCC)CCNc1n[n+]([O-])c2c3c(ccc2[n+]1[O-])CCC3 | 40 mM | 4.91 | 7 | 5.48 | 23 | 0.73 min⁻¹ | 66.3 µM·h | 5626 µM |  |  |
| [O-][n+]1nc(NCCCN2CCOCC2)[n+]([O-])c2cc3c(cc21)CCCC3 | 49 mM | 5.20 | 25 | 5.59 | 54 | 0.69 min⁻¹ | 41.6 µM·h | 3294 µM |  |  |
| CN(C)CCNc1n[n+]([O-])c2c3c(ccc2[n+]1[O-])CCCC3 | 47 mM | 5.47 | 18 | 6.00 | 64 | 1.78 min⁻¹ | 19.5 µM·h | 4223 µM |  |  |
| CN(C)CCNc1n[n+]([O-])c2cc3c(cc2[n+]1[O-])CCCCC3 | > 53 mM | 5.28 | 54 | 5.92 | 88 | 1.52 min⁻¹ | 30.6 µM·h | 5404 µM |  |  |
